The entries come from a sample that favours hits as a whole.
T cruzi repl – inhibitors of intracellular T. cruzi growth, primary screen, luminescence, NIH3T3 host cells. T. cruzi beta-gal in NIH3T3, 90 h. inhibition, % (concentration not given with the values). hit rate 1.4% among 300,000;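 active = mean inhibition across valid replicates above about 55%, limit read from the data; inconclusive = mean below that limit but half or more replicates reach it; inactive = mean below it, under half of replicates reach it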;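 also: signal also drops with host cell toxicity which is not excluded here; 0% = plate median of DMSO wells and 100% = zero luminescence signal; higher percent means less beta-gal luminescence so fewer parasites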
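Assay system: NIH/3T3 fibroblasts plus reporter T. cruzi. Amount: NIH/3T3 cells, 5,000 per well. Buffer or medium: DMEM, 2% fetal bovine serum. Doses: compound pinned at 50 nL/well, DMSO. Schedule: ≥90 h infection period, 3 h prior cell attachment. Signal: luminescent β-galactosidase signal after 60 min lysis. Read-out: parasite load inhibition, %.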
PolyA inhibitor – polyadenylation inhibitors in yeast reporter cells, primary screen, luminescence, S. cerevisiae | hit rate 0.02% among 300,000 | activity score, % at 12 µM | S. cerevisiae SKY197-pL101 polyadenylation reporter, beta-gal luminescence; efflux-impaired pdr1/pdr3 knockout yeast; score 100 = 6 SD above DMSO | AID 1875, 2009;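 active = lowest replicate activity score at least 50, where 100 means six control SD above control mean; inconclusive = lowest score under 50 but half or more replicates reach 50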;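 also: yeast exposed to compound for 9 h at 30 °C; higher score means more reporter readthrough which indicates perturbed polyadenylation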
Lmaj promast – Leishmania major promastigote growth inhibition, primary screen; Leishmania major promastigotes, resazurin fluorescence viability; inhibition, % at 10 µM; hit rate 9% among 200,000; AID 1063, 2008; in the data active = inhibition above about 50%;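 also: promastigotes grown with compound for 44 hours at 28 °C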
NLRP3 yeast inh – NALP3 inflammasome inhibitors in reconstituted yeast, primary screen, luminescence, uHTS. hit rate 0.39% among 330,000. Yeast reconstituted NLRP3/ASC/caspase-1, beta-gal luminescence, 24 h. inhibition, % at 10 µM;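 active = inhibition of 50% or more; inactive = inhibition below 50%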;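 also: plate controls were induced DMSO wells for no effect and uninduced yeast grown without galactose for full effect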
NALP1 inh – NALP1 inflammasome inhibitors in reconstituted yeast, colorimetric, S. cerevisiae, triplicate retest; S. cerevisiae NALP1/ASC/caspase-1 growth, X-gal OD620, 72 h; hit rate 0.61% among 280,000; inhibition, % at 10 µM; in the data active = inhibition mostly above about 24%, no sharp cut-off; inactive = mostly below about 32%
Calb FLC – C. albicans growth inhibition with fluconazole, primary screen, CaCi-2 strain, Alamar Blue fluorescence; C. albicans CaCi-2 + fluconazole, 48 h; growth inhibition, % (test concentration not listed); hit rate 0.57% among 300,000; AID 1979, 2009;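 active = growth inhibition above about 58% in most replicates, limit read from the data, passing the limit was not always enough; inconclusive = exactly half the replicates above a set limit; inactive = most replicates below a set limit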;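 also: all wells also contain fluconazole at 8 µg/ml as a sub-toxic cotreatment; 0% = median of DMSO wells and 100% = median of geldanamycin control wells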
Numbers without * were called inactive; ? = inconclusive; nt = no result given.

SMILES | T cruzi repl | PolyA inhibitor | Lmaj promast | NLRP3 yeast inh | NALP1 inh | Calb FLC
O=[N+]([O-])c1cc(S(=O)(=O)NCCN2CCOCC2)ccc1Sc1nnnn1-c1ccccc1 | 5 | 7 | 86* | 19 | 15 | 3
Cc1cc(C)cc(NC(=S)N(CCCN2CCN(C)CC2)Cc2cccs2)c1 | 7 | 4 | 20 | 0 | 17 | 0
CCCCNCCCOc1cccc(Cl)c1Cl | 36 | 25 | 100* | 15 | 22 | -26
O=[N+]([O-])c1ccc(CN2CCN(Cc3c[nH]c4ccccc34)CC2)cc1 | 56* | nt | 83* | 28 | 6 | -21
O=S(=O)(c1ccc2c(c1)OCCO2)N1CCC(O)(c2ccc(Cl)cc2)CC1 | -13 | 6 | 42 | 15 | 35* | -16
CN(C)CCNc1oc(COc2ccc(-c3ccccc3)cc2)nc1C#N | 24 | 18 | 66* | 20 | -2 | -36
Cc1cc(C)nc(-n2nc(C)cc2Nc2ccccc2)n1 | 7 | -16 | 52* | 43 | 18 | -2
O=C(Nc1ccc(Cl)c(Cl)c1)c1ccccc1 | nt | nt | nt | 28 | nt | nt
COc1ccc(Cl)cc1NC(=O)C(C)OC(=O)Cn1cc(C(F)(F)F)ccc1=O (configuration not stated) | nt | nt | nt | 16 | nt | nt
Cc1nc(NC2=NCN(CCc3ccccc3)CN2)nc2c(C)cccc12 | nt | nt | 96* | nt | nt | nt
O=C(/C=C/c1ccccc1)NCCC1=CCCCC1 | 7 | 20 | -5 | 32 | 51* | -32
Cc1ccc(NC(=O)c2ccc(C)cc2)cc1 | -16 | -21 | nt | 26 | nt | -27
CN(Cc1ccncn1)C(=O)CC1C(=O)NCCN1Cc1cccc(Oc2ccccc2)c1 (configuration not stated) | 10 | 2 | 95* | 17 | 0 | -5
Cc1ccc2nc(SCC(=O)N3CCC(C)CC3)nc(=O)n2c1 | -6 | 6 | nt | 17 | nt | -7
CC(C)C(c1nnnn1Cc1ccc(F)cc1)N1CCN(C2CCCC2)CC1 (configuration not stated) | 6 | 21 | 4 | 25 | 6 | -12
Cc1ccc(NC(=O)/C(=C/c2cccc(Br)c2)NC(=O)c2ccco2)cc1 | 33 | 23 | 90* | -4 | 22 | -11
COc1ccc(COc2ccc3c(C)cc(=O)oc3c2)cc1 | 1 | 7 | nt | 29 | 10 | -8
CCCCOc1cccc(C(=O)NC(=S)Nc2cccc(NC(=O)c3ccccc3Cl)c2)c1 | 34 | 18 | 20 | 14 | 36 | -6
Nc1c(C(=O)NC2CC2)c2nc3ccccc3nc2n1-c1ccc2c(c1)OCO2 | 14 | 3 | 97* | 25 | 13 | 1
O=C1CCC(=O)N1CCSC(=S)N1CCSCC1 | 1 | 18 | nt | -6 | -6 | -10
CC1CCCN(CCC(=O)Nc2ccc3c(c2)CCC3)C1 (configuration not stated) | -7 | 13 | 61* | 5 | -11 | -15
CC/C(O)=C(\C#N)c1nnc2n1CCCCC2 | -3 | 2 | -5 | -3 | -6 | -5
CC1=NN(c2ccccc2)C(=O)/C1=C/C=C/c1ccc(N(C)C)cc1 | 6 | -10 | 68* | nt | -18 | -14
N#CC(C#N)=C1NC2(CCCC2)Cc2ccccc21 | -1 | 14 | 85* | 3 | 20 | 2
O=c1c2ccccc2c(C=NCCCN2CCOCC2)c(O)n1Cc1ccccc1 | 13 | 2 | 34 | 11 | 24 | 37
SMILES | T cruzi repl | PolyA inhibitor | Lmaj promast | NLRP3 yeast inh | NALP1 inh | Calb FLC
C[C@H]1CN([C@@H](C)CO)C(=O)Cc2cc(NC(=O)CCC(F)(F)F)ccc2O[C@H]1CN(C)S(=O)(=O)c1ccc(F)cc1 | nt | nt | nt | 0 | nt | nt
CC(C)C(C)NC(=O)COc1ccc(S(=O)(=O)N2CCOCC2)cc1[N+](=O)[O-] (configuration not stated) | -4 | 6 | 49 | -2 | 45 | ?
N=C1/C(=C/c2cccn2CCOc2ccccc2)C(=O)N=C2SC=C(c3ccccc3)N12 | 20 | 2 | 59* | 16 | 23 | 3
OCCNCCCCOc1cccc(Br)c1 | 19 | 13 | 89* | 10 | 31 | 1
Cc1ccc(Nc2ccc([N+](=O)[O-])nc2[N+](=O)[O-])cc1 | 62* | -30 | 70* | 18 | 40 | -12
COc1ccc2cc(C(=O)N3CCCC(Nc4ccc(F)cc4)C3)n(C)c2c1 (configuration not stated) | -2 | 10 | nt | 10 | 35* | 13
CS/C(=N\N(C)C(N)=O)c1ccccc1 | -10 | -3 | 69* | 3 | 20 | -15
CCn1nnc(NC(=O)c2ccc([N+](=O)[O-])o2)n1 | 61* | -11 | 93* | 13 | 8 | 1
COc1cc(/C=N/NC(=O)c2sc3nc(C)cc(C)c3c2N)ccc1O | 2 | -9 | nt | -6 | nt | 47
Clc1cccc(CN2CCC(Cc3ccccc3)CC2)c1 | 18 | 0 | 86* | 25 | 30 | -13
Cc1ccc2c(c1)C(c1ccccc1)CC(=O)O2 (configuration not stated) | -3 | -15 | nt | -10 | -18 | 13
Cc1cccc(NC(=O)CN2C(=O)NC(Cc3ccccc3)C2=O)c1 (configuration not stated) | -5 | 21 | -3 | 18 | -4 | -3
O=C(NC(=S)Nc1nc2c(s1)CCCC2)c1ccc(C(=O)c2ccccc2)cc1 | 23 | 13 | 76* | 9 | 7 | 0
O=C(CN1CCN(S(=O)(=O)c2ccc(Br)cc2)CC1)N/N=C/c1ccc(Br)s1 | 63* | -5 | 22 | 15 | -10 | -13
O=C(CC1S/C(=N/N=C/C=C/c2ccccc2)NC1=O)Nc1ccc(C(=O)O)cc1 (configuration not stated) | -11 | 10 | -9 | 10 | 2 | 3
CCNC(=O)Cn1cc(C(F)(F)F)cc(Cl)c1=O | -2 | -12 | nt | -4 | 8 | 0
C=C(C)c1cccc(C(C)(C)NC(=O)Nc2ccccc2OCC)c1 | 8 | -7 | 55* | 0 | 28 | 11
CC(C)(C)c1ccc(OCCCC(=O)Nc2ccc(S(N)(=O)=O)cc2)cc1 | 3 | 5 | 73* | -9 | 9 | 0
Cc1cccc(N=Cc2c(O)cc(C)oc2=O)c1 | -1 | 15 | 62* | -4 | 8 | 3
C/C(Cn1cnc([N+](=O)[O-])n1)=N\NC(=O)c1cccnc1 | 39 | 13 | 35 | -13 | 27 | -6
Cn1nc(C(=O)NC2CCCCC2)c2c1-c1ccccc1S(=O)(=O)C2 | 9 | -2 | nt | 19 | 9 | -7
